Entries after “also recorded” stand apart in the source; their conditions may differ.
Assays:
[1] = system: mTOR targets (S6RP pS235-S236, S6RP pS240-S244, 4EBP1) and Akt; experiment: Reverse phase protein array; type: in vivo, human
How it was run: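 Peripheral blood proteins from 10 patients (3 on 5 mg/day, 7 on 10 mg/day everolimus) were lysed as for western blots, taken before (C1D0) and 24 h after (C1D1) the first dose. The reverse phase protein array probed mTOR pS2448, p70S6K pT389, S6RP pS235-S236 and pS240-S244, 4EBP1 pS65 and pT37-T46, and Akt pS473 and pT308. Phospho/total ratios were compared between days 0 and 1.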

[2] = Everolimus whole blood pharmacokinetics; type: in vivo, human
How it was run: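 Patients with relapsed/refractory ALL took oral everolimus (5 or 10 mg/day, continuous from Cycle 1 Day 0) with HyperCVAD. Whole blood was collected in EDTA tubes 1, 2, 5, 8 and 24 h post-dose on Days 1 and 15 of Cycles 1 and 2 and held at 4°C. Drug levels were measured by validated HPLC-MS/MS with sirolimus internal standard. Cmax, Tmax, t1/2, Ke, CL, AUC0-∞ and V came from non-compartmental analysis.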

[3] = system: patients with relapsed/refractory acute lymphoblastic leukemia
[4] = system: pS6RP, p4EBP1 (Thr37/46), pAkt (Ser473); type: in vivo, human; conditions: 5 of 8 tested samples; 24 h after first dose; both 5 mg and 10 mg dose levels
[5] = system: mTOR-sensitive, inflammation-associated and miR-21 target gene sets; type: in vivo, human
How it was run: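 Peripheral blood was sampled from 5 patients before (C1D0) and 24 h after (C1D1) the first oral everolimus dose. RNA was TRIzol-extracted, isopropanol-precipitated and 70% ethanol-washed, accepted at integrity number >7, and amplified/biotinylated via oligo(dT) reverse transcription and T7 transcription with biotin-UTP. It was hybridised to HumanHT-12 v4 bead chips and analysed by gene set enrichment analysis.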

[6] = system: relapsed/refractory acute lymphoblastic leukemia; experiment: Phase I/II study: response and survival with everolimus plus HyperCVAD; type: in vivo, human
[7] = system: patients with relapsed or refractory hematologic malignancies; conditions: phase I study at UT/MDACC; cited from earlier work
[8] = 1 of 24 patients, everolimus with HyperCVAD
[9] = all 24 patients, everolimus with HyperCVAD
[10] = patients in first salvage, everolimus with HyperCVAD
[11] = patients in second salvage and beyond, everolimus with HyperCVAD

## CO[C@H]1C[C@@H]2CC[C@@H](C)[C@@](O)(O2)C(=O)C(=O)N2CCCC[C@H]2C(=O)O[C@H]([C@H](C)C[C@@H]2CC[C@@H](OCCO)[C@H](OC)C2)CC(=O)[C@H](C)/C=C(\C)[C@@H](O)[C@@H](OC)C(=O)[C@H](C)C[C@H](C)/C=C/C=C/C=C/1C [everolimus]
[1]; 10 patients, 1-sided paired t-test P=0.007
  phosphorylation of S6RP pS235-S236 (RPPA): inhibited phosphorylation
[1]; 10 patients, 1-sided paired t-test P=0.01
  phosphorylation of S6RP pS240-S244 (RPPA): inhibited phosphorylation
[1]; 24 h after first dose
  phosphorylation of 4EBP1, Akt, or other proteins: No significant decreases; also recorded: No statistically significant differences
[1]; everolimus 5 mg/day, RPPA and western blot
  phosphorylation of S6RP at pS235-S236 and pS240-S244 sites: sufficiently blocked
[1]; including Akt targets cyclin D1, FOXO3A, PRAS40 and Mcl-1
  degree of inhibition of proteins or phosphorylated forms, 5 mg/day vs 10 mg/day: did not differ
[1]; of 10 patients with serial analysis
  patients with elevation of PTEN levels by RPPA: Five
[2]; 10-mg/day dose
  AUC and Cmax at steady state (C1D15 and C2D0) versus literature: higher than in previous published studies
[2]; in vivo
  trough levels of everolimus, association: not associated with response or toxicity
[2]; whole blood
  AUC and Cmax between everolimus 5 mg/day and 10 mg/day: dose-proportional
[3]; human, in vivo
  Cardiac: Pericardial effusion, G1/2: 0 N (%)
  Cardiac: Pericardial effusion, G3/4: 2 (8) N (%)
  Cardiac: Tachycardia, G1/2: 3 (13) N (%)
  Cardiac: Tachycardia, G3/4: 1 (4) N (%)
  Constitutional: Fatigue, G1/2: 13 (54) N (%)
  Constitutional: Fatigue, G3/4: 0 N (%)
  Constitutional: Headache, G1/2: 6 (25) N (%)
  Constitutional: Headache, G3/4: 4 (17) N (%)
  Gastrointestinal: Diarrhea, G1/2: 8 (33) N (%)
  Gastrointestinal: Diarrhea, G3/4: 2 (8) N (%)
  Gastrointestinal: Nausea, G1/2: 9 (38) N (%)
  Gastrointestinal: Nausea, G3/4: 0 N (%)
  Infection (one or more), G1/2: 0 N (%)
  Infection (one or more), G3/4: 23 (96) N (%)
  Metabolic: ALT/AST, G1/2: 14 (58) N (%)
  Metabolic: ALT/AST, G3/4: 7 (29) N (%)
  Metabolic: Bilirubin, G1/2: 14 (58) N (%)
  Metabolic: Bilirubin, G3/4: 2 (8) N (%)
  Metabolic: Hyperglycemia, G1/2: 7 (29) N (%)
  Metabolic: Hyperglycemia, G3/4: 12 (50) N (%)
  Mucositis/stomatitis, G1/2: 10 (42) N (%)
  Mucositis/stomatitis, G3/4: 3 (13) N (%)
  Pulmonary: Dyspnea, G1/2: 1 (4) N (%)
  Pulmonary: Dyspnea, G3/4: 1 (4) N (%)
  Pulmonary: Pleural effusions, G1/2: 1 (10) N (%)
  Pulmonary: Pleural effusions, G3/4: 2 (8) N (%)
  Renal: Renal insufficiency, G1/2: 0 N (%)
  Renal: Renal insufficiency, G3/4: 4 (17) N (%)
  Renal: Urinary retention, G1/2: 1 (4) N (%)
  Renal: Urinary retention, G3/4: 0 N (%)
  incidence of grade 3/4 hyperglycemia: 50%
  myelosuppression and neutropenia: occurred in all 24 patients
[3]; in combination with HyperCVAD, 3+3 design
  maximum tolerated dose (MTD) of everolimus: 5 mg/day
[3]; in vivo
  DLT at dose level 0: no documented first or second cycle DLT
  pneumonitis: No documented cases
[4]
  samples with reduced phosphorylation of S6RP (western blot): 62%
[5]; 5 patients, C1D0 vs C1D1
  expression of mTOR-sensitive genes induced by overexpression of Akt (GSEA): significantly reduced
  inflammation-associated genes (TNF, EGF, IL-6 induced) (GSEA): similarly reduced
  target genes of miR-21 (GSEA): increased
[5]; P=0.016
  patient samples with increased PTEN expression (microarray): 4 of the 5
[6]; [8]
  CR without platelet recovery (CRp): 4%
  CR without recovery of counts (CRi): 4%
[6]; 2 of 24 patients, everolimus with HyperCVAD
  partial response (PR): 8%
[6]; 5 of 10 heavily pretreated T-ALL patients, everolimus with HyperCVAD
  response in T-ALL patients: 50%
[6]; 5 of 13 patients (all CR), everolimus with HyperCVAD
  response in B-ALL patients: 39%
[6]; 6 of 24 patients, everolimus with HyperCVAD
  complete remission (CR): 25%
[6]; 7 of 11 patients, everolimus with HyperCVAD
  response (CR/CRp) in first salvage: 64%
[6]; 10 patients, everolimus with HyperCVAD
  responses beyond second salvage: no responses
[6]; B-ALL patients, everolimus with HyperCVAD
  median OS: 23 weeks
[6]; T-ALL patients, everolimus with HyperCVAD
  median OS: 23 weeks
[6]; [9]
  overall response rate (CR+CRp+CRi): 33%
  response noted (including PR): 41%
[6]; among patients who achieved CR/CRp/CRi
  no detectable MRD at response (multiparametric flow cytometry): 5 of the 8
[6]; everolimus with HyperCVAD
  CRi in second salvage: 1 of 3
[6]; [10]
  median EFS: 22 weeks
  median OS: 29 weeks
[6]; [11]
  median EFS: 7 weeks
  median OS: 15 weeks
[6]; responders with abnormal cytogenetics at diagnosis
  complete cytogenetic response: 3 patients
[7]
  tolerability of single-agent everolimus: well tolerated at a dose of 10 mg daily

From PMC4470787 (Clinical cancer research : an official journal of the …, 2015)
